From ChEMBL document CHEMBL4411313, “Substrate-Specific Inhibition Constants for Phospholipase A2 Acting on Unique Phospholipid Substrates in Mixed Micelles and Membranes Using Lipidomics” (J Med Chem, 2019) come the findings set out here.

As usually defined, the IC50 is the concentration at which inhibition is half-maximal.

The target of assay [1] is T1, Secretory phospholipase A2 (Homo sapiens) (UniProt Q5R387+Q9NZK7+P14555+Q9BZM2+Q9UNK4+P39877+O15496+P04054+Q9NZ20+Q9BZM1+Q9BX93).
Assay [2] addresses T1, Secretory phospholipase A2 (Homo sapiens). The source holds these as a separate data set.
In assay [3] the target is T2, 85/88 kDa calcium-independent phospholipase A2 (Homo sapiens) (UniProt O60733).
T2 sequence (whole entry): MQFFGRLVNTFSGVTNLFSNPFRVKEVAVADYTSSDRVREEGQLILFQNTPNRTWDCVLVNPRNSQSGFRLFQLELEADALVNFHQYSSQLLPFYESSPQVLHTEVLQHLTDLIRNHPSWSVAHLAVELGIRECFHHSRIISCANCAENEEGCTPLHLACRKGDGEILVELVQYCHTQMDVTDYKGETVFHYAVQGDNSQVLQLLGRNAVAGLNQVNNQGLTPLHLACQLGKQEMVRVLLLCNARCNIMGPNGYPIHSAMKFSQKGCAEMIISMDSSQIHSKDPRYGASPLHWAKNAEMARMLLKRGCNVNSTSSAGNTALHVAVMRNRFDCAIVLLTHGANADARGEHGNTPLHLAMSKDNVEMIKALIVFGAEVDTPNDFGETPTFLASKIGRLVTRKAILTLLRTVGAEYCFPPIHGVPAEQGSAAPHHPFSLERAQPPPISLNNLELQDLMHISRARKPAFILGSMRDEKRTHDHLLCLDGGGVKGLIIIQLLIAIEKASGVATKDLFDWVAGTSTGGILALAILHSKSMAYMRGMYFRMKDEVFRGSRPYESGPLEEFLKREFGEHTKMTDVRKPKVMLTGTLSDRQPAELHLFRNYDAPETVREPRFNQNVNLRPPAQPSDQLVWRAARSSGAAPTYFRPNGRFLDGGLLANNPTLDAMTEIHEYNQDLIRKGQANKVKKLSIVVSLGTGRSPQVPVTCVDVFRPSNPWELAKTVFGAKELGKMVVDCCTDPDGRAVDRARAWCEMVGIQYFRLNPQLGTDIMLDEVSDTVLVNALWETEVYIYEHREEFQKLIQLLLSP
Briefly: (§1) Inhibition of human recombinant calcium-independent PLA2 using PAPG as substrate assessed as reduction in 16:0 […] formation after 30 mins in presence of equal molar mixture of PAPA/PAPC/PAPE/PAPG/PAPS/PLPC by HPLC-MS analysis.

Assay [4] concerns the target T2, 85/88 kDa calcium-independent phospholipase A2 (Homo sapiens). Briefly: (§2) Inhibition of human recombinant calcium-independent PLA2 using PAPE as substrate assessed as assessed as reduction in free AA formation after 30 mins in presence of equal molar mixture of PAPA/PAPC/PAPE/PAPG/PAPS/PLPC by HPLC-MS analysis. In outline: (§3)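 The iPLA2 substrate was an equimolar mixture of PAPA, PAPC, PAPE, PAPG and PAPS (100 µM total) with 400 µM C12E8. Buffer was 100 mM HEPES pH 7.5, 2 mM ATP and 4 mM DTT; 30 min at 40 °C. Each 16:0 lysophospholipid was quantified in positive ion mode; free AA, common to all five substrates, in negative ion mode.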

Assay [5] concerns the target T1, Secretory phospholipase A2 (Homo sapiens). This is another data set of the same source.
Assay [6] has as its target Cytosolic phospholipase A2 (Homo sapiens) (UniProt P47712). Briefly: Inhibition of human recombinant cytosolic PLA2 using PAPA as substrate assessed as reduction in free FA formation after 30 mins in presence of equal molar mixture of PAPA/PAPC/PAPE/PAPG/PAPS/PLPC by HPLC-MS analysis.
The target in assay [7] is T2, 85/88 kDa calcium-independent phospholipase A2 (Homo sapiens). Briefly: (§4) Inhibition of human recombinant calcium-independent PLA2 using PAPA as substrate assessed as reduction in […] after 30 mins by HPLC-MS analysis.
Assay [8] deals with T3, Cytosolic phospholipase A2 (Homo sapiens) (UniProt P47712).
T3 sequence (whole entry): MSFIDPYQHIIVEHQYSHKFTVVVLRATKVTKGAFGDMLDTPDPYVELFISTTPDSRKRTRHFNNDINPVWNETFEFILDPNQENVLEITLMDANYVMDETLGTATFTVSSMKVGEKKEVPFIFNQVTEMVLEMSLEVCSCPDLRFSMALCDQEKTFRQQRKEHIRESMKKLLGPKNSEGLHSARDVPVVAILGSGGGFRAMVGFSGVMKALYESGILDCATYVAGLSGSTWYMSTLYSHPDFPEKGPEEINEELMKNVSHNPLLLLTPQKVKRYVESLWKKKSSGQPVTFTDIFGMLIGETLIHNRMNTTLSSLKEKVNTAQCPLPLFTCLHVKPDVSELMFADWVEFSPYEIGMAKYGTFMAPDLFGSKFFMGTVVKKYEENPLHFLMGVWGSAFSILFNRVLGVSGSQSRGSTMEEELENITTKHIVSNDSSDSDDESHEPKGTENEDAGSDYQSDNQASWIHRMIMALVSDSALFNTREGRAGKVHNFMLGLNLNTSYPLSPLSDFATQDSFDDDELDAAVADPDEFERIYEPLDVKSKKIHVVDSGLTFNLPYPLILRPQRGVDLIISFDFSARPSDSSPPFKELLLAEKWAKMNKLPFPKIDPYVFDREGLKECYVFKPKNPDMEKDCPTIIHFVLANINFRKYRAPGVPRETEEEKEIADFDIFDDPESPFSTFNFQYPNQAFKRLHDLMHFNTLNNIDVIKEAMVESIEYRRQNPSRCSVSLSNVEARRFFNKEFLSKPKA
Briefly: Inhibition of human recombinant cPLA2 assessed as reduction in 16:0 LPC formation after 30 mins by HPLC-MS analysis. In outline:
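Human recombinant group IVA cPLA2 in mixed micelles with 97 µM PAPC plus 3 µM PI(4,5)P2 (100 µM total phospholipid) and 400 µM C12E8. Buffer was 100 mM HEPES pH 7.5, 90 µM CaCl2 and 2 mM DTT; incubation 30 min at 40 °C. 16:0 LPC was read by HILIC-MRM (positive ion) and free AA by C18 LC-MS (negative ion).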

Assay [9] deals with 85/88 kDa calcium-independent phospholipase A2 (Homo sapiens) (UniProt O60733). Briefly: Inhibition of human recombinant calcium-independent PLA2 using PAPS as substrate assessed as reduction in 16:0 LPS formation after 30 mins in presence of equal molar mixture of PAPA/PAPC/PAPE/PAPG/PAPS/PLPC by HPLC-MS analysis.
Assay [10] has as its target T4, 85/88 kDa calcium-independent phospholipase A2 (Homo sapiens, UniProt O60733).
T4 sequence (O60733 whole entry): T2 sequence (whole entry)
Described as §4.

Assay [11] addresses T2, 85/88 kDa calcium-independent phospholipase A2 (Homo sapiens). Briefly: (§5) Inhibition of human recombinant calcium-independent PLA2 using PAPC as substrate assessed as reduction in free [14C]-AA formation after 30 mins by scintillation counting. The method, boiled down: (§6)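 Radioactive format: iPLA2 hydrolysed PAPC/C12E8 mixed micelles traced with 1-palmitoyl-2-(1-[14C]arachidonoyl) PC. Released [14C]-AA was measured by scintillation counting. Percent inhibition was plotted against log mole fraction or log concentration to derive X1(50) and IC50.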

The target in assay [12] is T4, 85/88 kDa calcium-independent phospholipase A2. The description is as §5. The method, boiled down: as §6
Assay [13] concerns the target T2, 85/88 kDa calcium-independent phospholipase A2 (Homo sapiens). Briefly: Inhibition of human recombinant calcium-independent PLA2 using PAPA as substrate assessed as reduction in 16:0 LPA formation after 30 mins in presence of equal molar mixture of PAPA/PAPC/PAPE/PAPG/PAPS/PLPC by HPLC-MS analysis. In outline:
as §3

Assay [14] shares this target. Briefly: (§7) Inhibition of human recombinant iPLA2 assessed as reduction in 16:0 LPC formation after 30 mins by HPLC-MS analysis. The method, boiled down: (§8)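 Human recombinant group VIA iPLA2 acted on 100 µM single phospholipid (PAPC or PLPC) in 400 µM C12E8 mixed micelles. Buffer was 100 mM HEPES pH 7.5, 2 mM ATP and 4 mM DTT; incubation 30 min at 40 °C. 16:0 LPC was read by HILIC-MRM in positive ion mode; free AA or LA by C18 LC-MS in negative ion mode.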

The target in assay [15] is T4, 85/88 kDa calcium-independent phospholipase A2. The assay is described as §7. The method, boiled down:
as §8

The target is the same in assay [16]. Briefly: Inhibition of human recombinant calcium-independent PLA2 using PAPE as substrate assessed as reduction in […] after 30 mins in presence of equal molar mixture of PAPA/PAPC/PAPE/PAPG/PAPS/PLPC by HPLC-MS analysis.
Assay [17] has as its target T2, 85/88 kDa calcium-independent phospholipase A2 (Homo sapiens). Briefly: (§9) Inhibition of human recombinant iPLA2 assessed as reduction in free FA formation after 30 mins by HPLC-MS analysis. In outline:
as §8

The target in assay [18] is T4, 85/88 kDa calcium-independent phospholipase A2. The assay is described as §9. In outline:
as §8

Assay [19] deals with T2, 85/88 kDa calcium-independent phospholipase A2 (Homo sapiens). Briefly: (§10) Inhibition of human recombinant calcium-independent PLA2 using PAPC as substrate assessed as reduction in 16:0 LPC formation after 30 mins by HPLC-MS analysis. The method, boiled down: as §8
Assay [20] has as its target T4, 85/88 kDa calcium-independent phospholipase A2. Described as §10. In outline:
as §8

For assay [21] the target is unchanged. Briefly: Inhibition of human recombinant calcium-independent PLA2 using PAPC as substrate assessed as reduction in free AA formation after 30 mins by HPLC-MS analysis. In outline: as §8
Assay [22] deals with T2, 85/88 kDa calcium-independent phospholipase A2 (Homo sapiens). Briefly: Inhibition of human recombinant calcium-independent PLA2 using PAPE as substrate assessed as reduction in 16:0 LPE formation after 30 mins in presence of equal molar mixture of PAPA/PAPC/PAPE/PAPG/PAPS/PLPC by HPLC-MS analysis. The method, boiled down:
as §3

The target in assay [23] is T4, 85/88 kDa calcium-independent phospholipase A2. Briefly: Inhibition of human recombinant calcium-independent PLA2 using PLPC as substrate assessed as reduction in 16:0 LPC formation after 30 mins by HPLC-MS analysis. In outline: as §8
Assay [24] shares this target. The assay is described as §1.
For assay [25] the target is unchanged. Briefly: Inhibition of human recombinant calcium-independent PLA2 using PLPC as substrate assessed as reduction in free LA formation after 30 mins by HPLC-MS analysis.
For assay [26] the target is unchanged. The assay is described as §2. In outline: as §3
Assay [27] shares this target. Briefly: Inhibition of human recombinant calcium-independent PLA2 using PAPS as substrate assessed as reduction in […] after 30 mins in presence of equal molar mixture of PAPA/PAPC/PAPE/PAPG/PAPS/PLPC by HPLC-MS analysis.

As to `CCc1c(C(=O)C(N)=O)c2c(OCC(=O)O)cccc2n1Cc1ccccc1`, the XI50 in assay [1] worked out at 0.9 nM; in assay [2], 0.17 nM; in assay [5], 0.19 nM. The XI50 (mole fraction) in assay [3] is 0.0031 to 0.026; in assay [4] it was 0.0008.

Turning to `O=C1NC(=O)C(=Cc2ccc(C(=O)NC[C@@H]3C[C@@H](SC(c4ccccc4)(c4ccccc4)c4ccccc4)CN3C(=O)c3ccccc3C(=O)c3ccc(F)cc3F)cc2)S1`, the XI50 in assay [6] turned out to be 1.8 nM; in [7], 0.13 nM; in [9] it was 2 nM. Further, the XI50 (mole fraction) in assay [8] was determined as 0.0023.

Turning to `CCCCCCCCSCC(=O)C(F)(F)F`, the IC50 in [10] stood at 160 nM; in [12], 48 nM; in assay [15], 55 nM; in assay [16] it was 63 nM; in assay [18], 48 nM; in assay [20] it was 54 nM. Besides, the IC50 in [21] turned out to be 49 nM; in assay [23] it was 83 nM; in [24], 48 nM; in [25] it was 67 nM; in assay [26], 50 nM; in assay [27] it was 46 nM. In addition, the XI50 (mole fraction) in assay [11] was 9e-05; in [13], 0.0002; in assay [14], 8e-05; in assay [17], 7e-05; in [19], 8e-05; in assay [22], 9e-05. Moreover, the XI50 (mole fraction) is 6e-05 in [3] and 7e-05 in assay [4]. Besides, the XI50 in [9] stood at 0.05 nM.
